A selection: hits, their analogues and other compounds. The true share with any hit is near 2.6%.
5-HT1A blocker: 5-HT1a (human) receptor antagonism; P08908; CHO 5-HT1a Ga15 NFAT-bla reporter, antagonist mode; inhibition, % at 10 µM; 62,000 compounds, 0.68% hits;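 active = inhibition above the mean of all tested compounds plus 3 SD, cut at about 43% in these data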;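 also: receptor stimulated by 5-CT agonist at 100 nM near EC80; beta-lactamase reporter measured by ratiometric fluorescence of a cleavable substrate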
S1P3 agonist: activates the human S1P3 receptor. Q99500. S1P3 NFAT-BLA reporter cells, agonism, FRET ratio; relative to 1 µM S1P, basal subtracted. activation, % at 4.5 µM. 60,000 compounds, 0.1% hits;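 active = activation above the screen-wide mean plus 3 SD, cut at about 4.5% in these data, passing the limit was not always enough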
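material = human S1P3 NFAT-BLA reporter CHO cells | schedule = 4 h compound at 37 °C, 2 h substrate at RT | measured by = fluorescent BLA substrate, ex 405 nm, em 460/535 nm ratio | controls = 1 µM S1P reference | replication = primary once, confirmation triplicate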
HTR1A agonist: 5-HT1a (human) receptor agonism | CHO 5-HT1a Ga15 NFAT-bla reporter, FRET ratio; 0% basal, 100% maximal reference agonist | activation, % at 10 µM | 65,000 compounds, 0.56% hits | AID 567;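 active = activation above the screen-wide mean activation plus 3 SD, cut at about 19% in these data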;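 also: 0% = DMSO wells and 100% = 5-CT at EC100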
HTR1E antagonist: antagonists of human 5-HT1E serotonin receptor | CHO 5-HT1E Ga15 NFAT-bla reporter, FRET, antagonist | 65,000 compounds, 0.99% hits | P28566 | AID 571 | inhibition, % at 6 µM;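 active = inhibition above a set limit, the mean inhibition across every tested compound plus 3 SD, cut at about 29% in these data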;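 also: signal is the 460 over 535 nm emission ratio of beta-lactamase substrate; 0% = agonist plus DMSO wells and 100% = wells without agonist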
Target sequence (P28566 whole entry, looked up): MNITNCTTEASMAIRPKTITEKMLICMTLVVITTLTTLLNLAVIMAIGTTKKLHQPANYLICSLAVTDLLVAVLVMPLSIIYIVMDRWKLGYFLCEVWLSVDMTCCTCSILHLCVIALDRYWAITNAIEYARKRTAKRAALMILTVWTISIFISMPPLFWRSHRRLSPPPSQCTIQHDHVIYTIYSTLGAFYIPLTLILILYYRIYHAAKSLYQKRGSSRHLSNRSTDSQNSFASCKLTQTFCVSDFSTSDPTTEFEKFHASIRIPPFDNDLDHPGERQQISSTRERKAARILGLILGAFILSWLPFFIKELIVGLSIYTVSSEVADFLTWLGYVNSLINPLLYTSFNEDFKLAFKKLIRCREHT
HTR1E agonist: agonists of human 5-HT1E serotonin receptor; P28566; CHO 5-HT1E Ga15 NFAT-bla reporter, FRET; 0% DMSO wells, 100% control agonist wells; activation, % at 6 µM; 65,000 compounds, 0.69% hits; AID 574;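 active = activation above a set limit, the screen-wide mean activation plus 3 SD, cut at about 8.5% in these data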;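 also: 100% = positive control agonist at 1 µM giving full maximal response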
Active calls of the source: *.

Screening Cc1nn(-c2ccc(F)cc2)c2nc(N)c(C#N)c(-c3cccs3)c12 returned 5-HT1A blocker 29, S1P3 agonist 0, HTR1A agonist 3, HTR1E antagonist 36* and HTR1E agonist -2.
CCOC(=O)C1CCCN(C(=O)c2cc3c(=O)n4cccc(C)c4nc3n2C)C1 (stereo not given) was read as 5-HT1A blocker -4, S1P3 agonist -1, HTR1A agonist 0, HTR1E antagonist -4 and HTR1E agonist 0.
Screening Fc1cnc(N2CCOCC2)nc1N1CCc2ccccc21 returned 5-HT1A blocker -11, S1P3 agonist 0, HTR1A agonist 2, HTR1E antagonist -8 and HTR1E agonist 0.
Screening CCC(C)C1C(C#N)=C(N)Oc2n[nH]c(C)c21 (stereo not given) returned 5-HT1A blocker 14, S1P3 agonist 0, HTR1A agonist -1, HTR1E antagonist 39* and HTR1E agonist 0.
`O=S1(=O)C=C(Sc2nc3cc(Cl)ccc3o2)c2ccccc21` gave 5-HT1A blocker 94*, S1P3 agonist -1, HTR1A agonist -4, HTR1E antagonist 80* and HTR1E agonist -1.
`COCCOC(=O)c1[nH]c2c(c1C)C(=O)CC(c1ccc(F)cc1)C2` (stereo not given) gave 5-HT1A blocker 8, S1P3 agonist 0, HTR1A agonist -2, HTR1E antagonist -7 and HTR1E agonist 0.
Screening Cc1c(C(=O)OCCOC(C)C)[nH]c2c1C(=O)CC(c1ccco1)C2 (stereo not given) returned 5-HT1A blocker 63*, S1P3 agonist -2, HTR1A agonist -3, HTR1E antagonist 81* and HTR1E agonist -1.
O=C(CN1C(=O)CC(c2ccccc2)=Nc2ccccc21)NCc1ccco1 was read as 5-HT1A blocker 24, S1P3 agonist -1, HTR1A agonist -2, HTR1E antagonist 31* and HTR1E agonist -1.
Screening COc1cccc(N2CC(O)=C(c3nc4ccccc4c(=O)[nH]3)C2=N)c1 returned 5-HT1A blocker 16, HTR1A agonist -1, HTR1E antagonist 34* and HTR1E agonist -1.
For COc1ccc(Nc2nc(OC)nc(N3CCN(c4ccc(OC)cc4)CC3)n2)cc1 the results were 5-HT1A blocker -1, S1P3 agonist 0, HTR1A agonist -2, HTR1E antagonist -5 and HTR1E agonist 0.
`O=C(CSc1nccn1-c1ccc(Cl)cc1)NCc1ccc2c(c1)OCO2` gave 5-HT1A blocker -10, S1P3 agonist -1, HTR1A agonist -1, HTR1E antagonist -8 and HTR1E agonist 2.
CN(C)c1ccc(NC(=O)CSc2nc3ccccc3c(=O)n2C2CCCCC2)cc1 was read as 5-HT1A blocker -27, S1P3 agonist 0, HTR1A agonist 4, HTR1E antagonist -5 and HTR1E agonist 2.
Screening Cc1ccc(S(=O)(=O)N(C)CC(=O)N2CCCc3ccccc32)cc1 returned 5-HT1A blocker 12, S1P3 agonist 0, HTR1A agonist -2, HTR1E antagonist 10 and HTR1E agonist 0.
`O=C(Nc1ccc(Cl)c(C(F)(F)F)c1)C1CCCN(S(=O)(=O)c2cnc[nH]2)C1` (stereo not given) gave 5-HT1A blocker -34, S1P3 agonist 1, HTR1A agonist -1, HTR1E antagonist -11 and HTR1E agonist 1.
O=S(=O)(c1cc(F)cc(F)c1)N1CCN(c2ncccn2)CC1 was read as 5-HT1A blocker 5, HTR1A agonist -4, HTR1E antagonist 2 and HTR1E agonist 0.
Screening CCOC(=O)c1[nH]c(C)c(/C=N/O)c1C returned 5-HT1A blocker 11, S1P3 agonist -2, HTR1A agonist -3, HTR1E antagonist 8 and HTR1E agonist 9.8*.
For Cn1c(=O)c2c(nc(Oc3ccc4c(c3)OCO4)n2Cc2ccc(F)cc2)n(C)c1=O the results were S1P3 agonist -3, HTR1A agonist 4, HTR1E antagonist 5 and HTR1E agonist -1.
For CC(C)C1N(c2ccccc2)C(N)=C(C#N)C1(C#N)C#N (stereo not given) the results were 5-HT1A blocker -6, S1P3 agonist 0, HTR1A agonist 2, HTR1E antagonist 33* and HTR1E agonist 0.
Screening COc1ccc(N2CCN(C(=O)CC3NC4CCCCC4NC3=O)CC2)cc1 (stereo not given) returned 5-HT1A blocker -21, S1P3 agonist 0, HTR1A agonist -1, HTR1E antagonist -7 and HTR1E agonist 1.
Screening CCn1c(=O)cc(SCC(=O)NCCCN2CCN(c3ccccc3F)CC2)c2ccccc21 returned 5-HT1A blocker 69*, S1P3 agonist -2, HTR1A agonist 8, HTR1E antagonist -11 and HTR1E agonist 1.
For COc1ccc(S(=O)(=O)N2CCCN(S(=O)(=O)c3ccc(OC)cc3C)CC2)c(C)c1 the results were 5-HT1A blocker 3, S1P3 agonist -2, HTR1A agonist -2, HTR1E antagonist 5 and HTR1E agonist 0.
`O=C(CN1C(=O)CSC1=O)Nc1ccccc1N1CCOCC1` gave 5-HT1A blocker 8, S1P3 agonist -1, HTR1A agonist -4, HTR1E antagonist 8 and HTR1E agonist 10*.
c1csc(Cc2nc(-c3ccc(-n4cccc4)cc3)no2)c1 was read as 5-HT1A blocker 0, S1P3 agonist 0, HTR1A agonist 2, HTR1E antagonist -1 and HTR1E agonist 0.
For O=C(c1ccco1)N1CCN(/C(=N/S(=O)(=O)c2cccs2)c2ccccc2Cl)CC1 the results were 5-HT1A blocker -10, S1P3 agonist 0, HTR1A agonist 29*, HTR1E antagonist -13 and HTR1E agonist 0.
For COc1ccc(CNc2nc3ccccc3n2CCN2CCCCC2)c(OC)c1 the results were 5-HT1A blocker 44*, S1P3 agonist -2, HTR1A agonist 1, HTR1E antagonist -2 and HTR1E agonist 0.
Screening CN1CCCC(OC(=O)c2cc(Cl)ccc2Cl)C1 (stereo not given) returned 5-HT1A blocker -3, S1P3 agonist -1, HTR1A agonist 1, HTR1E antagonist 1 and HTR1E agonist 13*.
`Oc1c(CN2CCc3ccccc3C2)cc(Cl)c2cccnc12` gave 5-HT1A blocker 25, S1P3 agonist -3, HTR1A agonist 30*, HTR1E antagonist 18 and HTR1E agonist 0.
`O=c1c2sc3nc(N4CCOCC4)c4c(c3c2ncn1Cc1ccco1)CCCC4` gave S1P3 agonist 1, HTR1A agonist 3, HTR1E antagonist 6 and HTR1E agonist 0.
COC(=O)c1sc2ccccc2c1N was read as 5-HT1A blocker 10, S1P3 agonist 0, HTR1A agonist -2, HTR1E antagonist -3 and HTR1E agonist 0.
For N=c1n(CCN2CCOCC2)c2ccccc2n1CC(O)COc1ccccc1 (stereo not given) the results were 5-HT1A blocker 1, S1P3 agonist 0, HTR1A agonist -1, HTR1E antagonist 0 and HTR1E agonist 0.
`Cc1cc(NC(=O)CCCS(=O)(=O)c2nc(-c3cccs3)cc(C(F)(F)F)n2)no1` gave 5-HT1A blocker 98*, S1P3 agonist -2, HTR1A agonist -4, HTR1E antagonist 30* and HTR1E agonist 1.
